Assay results taken from ChEMBL document CHEMBL2163192, “N,N-Dimethyl-[9-(arylsulfonyl)-2,3,4,9-tetrahydro-1H-carbazol-3-yl]amines as novel, potent and selective 5-HT₆ receptor antagonists” (Bioorg Med Chem Lett, 2012).
pIC50, pKi: −log10 of the molar value. One block for each molecule: values may come before it. The source made the active and inactive calls. The calls are words filed in the database; no cut-off is given here.

Tests used:
[1] = biological target: T1, 5-hydroxytryptamine receptor 6 (Homo sapiens, UniProt P50406); experiment: Displacement of [3H]LSD from human cloned 5-HT6 receptor expressed in HeLa cells after 1 hr by scintillation counter; assay type: cell-based
[2] = biological target: 5-hydroxytryptamine receptor 2A (Homo sapiens) (UniProt P28223); experiment: Inhibition of 5-HT2A receptor at 1 uM
Procedure, shortened: (§1)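 In-house selectivity panel of related receptors and transporters; each compound tested at 1 μM and 10 μM; percent inhibition determined in duplicate and the mean of the two reported.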

[3] = biological target: Sodium-dependent dopamine transporter (Homo sapiens) (UniProt Q01959); experiment: Inhibition of DAT at 1 uM; procedure, shortened: as §1
[4] = Ratio of drug level in brain to plasma in Wistar rat at 10 mg/kg, po; assay type: ADME, organism-based; parameters: dose 10 mg/kg, route oral; settings: read-out: BPR
[5] = biological target: Sodium-dependent serotonin transporter (Homo sapiens) (UniProt P31645); experiment: Inhibition of SERT at 10 uM; procedure, shortened: as §1
[6] = biological target: CYP3A4 (Homo sapiens, UniProt P08684); experiment: Inhibition of human CYP3A4 at 3 uM; assay type: ADME
Procedure, shortened: (§2)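 Isoform-selective inhibition assays using heterologously expressed human CYP enzymes; compounds tested at 3 μM; percent inhibition reported.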

[7] = biological target: Histamine H4 receptor (Homo sapiens) (UniProt Q9H3N8); experiment: Inhibition of histamine H4 receptor at 1 uM; procedure, shortened: as §1
[8] = biological target: T2, 5-hydroxytryptamine receptor 1A (Homo sapiens) (UniProt P08908); experiment: Inhibition of 5-HT1A receptor at 10 uM; procedure, shortened: as §1
T2 sequence (whole entry): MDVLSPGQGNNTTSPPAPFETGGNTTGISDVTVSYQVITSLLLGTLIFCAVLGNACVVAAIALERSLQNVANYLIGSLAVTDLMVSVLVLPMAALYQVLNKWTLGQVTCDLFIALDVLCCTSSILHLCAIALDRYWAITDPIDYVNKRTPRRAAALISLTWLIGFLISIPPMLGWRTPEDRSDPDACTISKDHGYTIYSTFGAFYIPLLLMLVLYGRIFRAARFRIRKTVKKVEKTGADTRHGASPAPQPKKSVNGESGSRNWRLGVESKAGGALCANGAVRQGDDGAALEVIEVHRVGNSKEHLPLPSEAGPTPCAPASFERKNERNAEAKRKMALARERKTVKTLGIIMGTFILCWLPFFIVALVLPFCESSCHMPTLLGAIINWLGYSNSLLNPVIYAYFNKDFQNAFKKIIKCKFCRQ

[9] = biological target: Histamine H3 receptor (Homo sapiens) (UniProt Q9Y5N1); experiment: Inhibition of histamine H3 receptor at 1 uM; procedure, shortened: as §1
[10] = biological target: T1, 5-hydroxytryptamine receptor 6; experiment: Antagonist activity at human recombinant 5-HT6 receptor expressed in CHO cells assessed as inhibition of 5-HT-stimulated cAMP accumulation after 4 hrs by luciferase reporter gene assay; assay type: functional, cell-based
Procedure, shortened: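 Cell-based, non-radioactive reporter gene assay measuring antagonism of 5-HT-stimulated cAMP formation at human 5-HT6 receptor; IC50 and Kb values determined in duplicate.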

[11] = AUC in Wistar rat at 10 mg/kg, po; assay type: ADME, organism-based; parameters: dose 10 mg/kg, route oral; settings: plasma
Procedure, shortened: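 Fasted male Wistar rats (n = 3) received a single oral dose of 10 mg/kg in water for injection. AUC is given in ng.hr/mL as part of a pharmacokinetic profile that also includes Cmax, t1/2, Vd and clearance, and uses an i.v. 10 mg/kg arm to derive oral bioavailability.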

[12] = biological target: D(2) dopamine receptor (Homo sapiens) (UniProt P14416); experiment: Inhibition of dopamine D2 receptor at 10 uM; procedure, shortened: as §1
[13] = system: Rattus norvegicus; experiment: Cognitive enhancing effect in Wistar rat assessed as increase in time send on novel object at 1 to 10 mg/kg, po after 60 mins by novel object recognition test; assay type: functional, organism-based
Procedure, shortened: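 Novel object recognition in rats with 24-h delay procedure; 1, 3 and 10 mg/kg given orally in water for injection (2 mL/kg) 60 min before test; time exploring novel versus familiar object compared by paired t test, n = 8–10/group.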

[14] = Oral bioavailability in Wistar rat at 10 mg/kg; assay type: ADME, organism-based; settings: in vivo
Procedure, shortened: (§3)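 Fasted male Wistar rats, n=3, given 10 mg/kg orally in water for injection (10 mL/kg); plasma Cmax, half-life, Vd and clearance derived, with bioavailability from comparison against the 10 mg/kg iv arm.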

[15] = biological target: Histamine H3 receptor (Homo sapiens) (UniProt Q9Y5N1); experiment: Inhibition of histamine H3 receptor at 10 uM; procedure, shortened: as §1
[16] = biological target: CYP2C19 (Homo sapiens, UniProt P33261); experiment: Inhibition of human CYP2C19 at 3 uM; assay type: ADME; procedure, shortened: as §2
[17] = Cmax in Wistar rat at 10 mg/kg, po; assay type: ADME, organism-based; parameters: dose 10 mg/kg, route oral; settings: in vivo; procedure, shortened: as §3
[18] = biological target: Sodium-dependent dopamine transporter (Homo sapiens) (UniProt Q01959); experiment: Inhibition of DAT at 10 uM; procedure, shortened: as §1
[19] = system: Rattus norvegicus; experiment: Volume of distribution in Wistar rat at 10 mg/kg, po; assay type: ADME, organism-based; parameters: dose 10 mg/kg, route oral; settings: in vivo; procedure, shortened: as §3
[20] = biological target: Sodium-dependent serotonin transporter (Homo sapiens) (UniProt P31645); experiment: Inhibition of SERT at 1 uM; procedure, shortened: as §1
[21] = biological target: CYP2D6 (Homo sapiens, UniProt P10635); experiment: Inhibition of human CYP2D6 at 3 uM; assay type: ADME; procedure, shortened: as §2
[22] = biological target: T3, Alpha-1B adrenergic receptor (Homo sapiens) (UniProt P35368); experiment: Inhibition of alpha1B adrenergic receptor at 1 uM; procedure, shortened: as §1
T3 sequence (whole entry): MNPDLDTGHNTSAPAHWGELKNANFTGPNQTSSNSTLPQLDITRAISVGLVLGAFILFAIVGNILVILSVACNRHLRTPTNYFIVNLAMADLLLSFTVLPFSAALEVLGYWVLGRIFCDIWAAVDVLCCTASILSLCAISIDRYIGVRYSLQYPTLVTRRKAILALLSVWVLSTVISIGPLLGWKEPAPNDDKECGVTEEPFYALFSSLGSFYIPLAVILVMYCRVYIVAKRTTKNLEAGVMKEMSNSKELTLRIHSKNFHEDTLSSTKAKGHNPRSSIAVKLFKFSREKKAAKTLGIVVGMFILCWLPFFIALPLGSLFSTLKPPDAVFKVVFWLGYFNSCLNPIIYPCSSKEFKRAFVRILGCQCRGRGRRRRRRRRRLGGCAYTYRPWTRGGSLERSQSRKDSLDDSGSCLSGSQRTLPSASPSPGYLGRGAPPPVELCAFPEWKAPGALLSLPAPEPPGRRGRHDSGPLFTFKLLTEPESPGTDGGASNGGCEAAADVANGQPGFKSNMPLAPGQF

[23] = Cmax in Wistar rat at 10 mg/kg, iv; assay type: ADME, organism-based; parameters: dose 10 mg/kg, route intravenous; settings: in vivo
Procedure, shortened: (§4)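 Fasted male Wistar rats, n=3, single 10 mg/kg intravenous dose in water for injection (2 mL/kg); plasma concentration–time profile used for Cmax, AUC, half-life, Vd and clearance.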

[24] = biological target: 5-hydroxytryptamine receptor 2A (Homo sapiens) (UniProt P28223); experiment: Inhibition of 5-HT2A receptor at 10 uM; procedure, shortened: as §1
[25] = Drug metabolism in rat liver microsomes; assay type: ADME, Microsome; settings: read-out: Drug metabolism
[26] = Half life in Wistar rat at 10 mg/kg, iv; assay type: ADME, organism-based; parameters: dose 10 mg/kg, route intravenous; settings: in vivo; procedure, shortened: as §4
[27] = biological target: T3, Alpha-1B adrenergic receptor (Homo sapiens); experiment: Inhibition of alpha1B adrenergic receptor at 10 uM; procedure, shortened: as §1
[28] = biological target: D(2) dopamine receptor (Homo sapiens) (UniProt P14416); experiment: Inhibition of dopamine D2 receptor at 1 uM; procedure, shortened: as §1
[29] = Half life in Wistar rat at 10 mg/kg, po; assay type: ADME, organism-based; parameters: dose 10 mg/kg, route oral; settings: in vivo; procedure, shortened: as §3
[30] = AUC in Wistar rat at 10 mg/kg, iv; assay type: ADME, organism-based; parameters: dose 10 mg/kg, route intravenous; settings: plasma; procedure, shortened: as §4
[31] = biological target: Histamine H4 receptor (Homo sapiens) (UniProt Q9H3N8); experiment: Inhibition of histamine H4 receptor at 10 uM; procedure, shortened: as §1
[32] = Clearance in Wistar rat at 10 mg/kg, iv; assay type: ADME, organism-based; parameters: dose 10 mg/kg, route intravenous; settings: in vivo; procedure, shortened: as §4
[33] = Volume of distribution in Wistar rat at 10 mg/kg, iv; assay type: ADME, organism-based; parameters: dose 10 mg/kg, route intravenous; settings: in vivo; procedure, shortened: as §4
[34] = biological target: T2, 5-hydroxytryptamine receptor 1A (Homo sapiens); experiment: Inhibition of 5-HT1A receptor at 1 uM; procedure, shortened: as §1
[35] = Drug metabolism in human liver microsomes; assay type: ADME, Microsome; settings: read-out: Drug metabolism
[36] = Clearance in Wistar rat at 10 mg/kg, po; assay type: ADME, organism-based; parameters: dose 10 mg/kg, route oral; settings: in vivo; procedure, shortened: as §3

T1 sequence (P50406 whole entry): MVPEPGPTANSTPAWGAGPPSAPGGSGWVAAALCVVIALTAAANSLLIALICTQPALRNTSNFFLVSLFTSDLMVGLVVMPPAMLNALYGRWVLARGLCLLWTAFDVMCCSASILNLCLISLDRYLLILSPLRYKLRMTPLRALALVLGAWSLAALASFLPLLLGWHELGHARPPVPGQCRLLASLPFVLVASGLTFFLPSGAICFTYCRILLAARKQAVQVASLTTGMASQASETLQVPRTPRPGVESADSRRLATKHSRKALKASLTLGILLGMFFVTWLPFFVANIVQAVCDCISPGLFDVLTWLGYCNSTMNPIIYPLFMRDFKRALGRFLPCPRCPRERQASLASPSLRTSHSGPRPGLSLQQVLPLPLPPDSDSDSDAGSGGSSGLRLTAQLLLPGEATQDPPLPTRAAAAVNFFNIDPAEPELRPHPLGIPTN
Chain of Sodium-dependent dopamine transporter (Homo sapiens) (Q01959 whole entry): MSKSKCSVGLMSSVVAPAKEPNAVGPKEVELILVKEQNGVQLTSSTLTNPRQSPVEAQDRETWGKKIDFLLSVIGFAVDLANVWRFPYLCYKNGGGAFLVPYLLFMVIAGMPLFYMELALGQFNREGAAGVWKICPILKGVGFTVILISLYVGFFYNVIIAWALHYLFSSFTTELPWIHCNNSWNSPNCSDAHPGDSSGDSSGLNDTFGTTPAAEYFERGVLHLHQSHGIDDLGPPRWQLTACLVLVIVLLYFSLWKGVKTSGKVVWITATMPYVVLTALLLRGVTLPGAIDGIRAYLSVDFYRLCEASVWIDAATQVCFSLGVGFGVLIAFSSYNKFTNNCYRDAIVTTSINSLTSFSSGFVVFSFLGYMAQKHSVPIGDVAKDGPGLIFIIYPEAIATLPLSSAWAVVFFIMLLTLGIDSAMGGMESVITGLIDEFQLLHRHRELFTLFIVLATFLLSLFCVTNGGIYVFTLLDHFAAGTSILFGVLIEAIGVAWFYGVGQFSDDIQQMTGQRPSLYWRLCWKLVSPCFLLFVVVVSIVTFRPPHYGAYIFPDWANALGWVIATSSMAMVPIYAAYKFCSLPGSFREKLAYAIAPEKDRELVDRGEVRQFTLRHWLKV
Chain of Sodium-dependent serotonin transporter (Homo sapiens) (P31645 whole entry, looked up): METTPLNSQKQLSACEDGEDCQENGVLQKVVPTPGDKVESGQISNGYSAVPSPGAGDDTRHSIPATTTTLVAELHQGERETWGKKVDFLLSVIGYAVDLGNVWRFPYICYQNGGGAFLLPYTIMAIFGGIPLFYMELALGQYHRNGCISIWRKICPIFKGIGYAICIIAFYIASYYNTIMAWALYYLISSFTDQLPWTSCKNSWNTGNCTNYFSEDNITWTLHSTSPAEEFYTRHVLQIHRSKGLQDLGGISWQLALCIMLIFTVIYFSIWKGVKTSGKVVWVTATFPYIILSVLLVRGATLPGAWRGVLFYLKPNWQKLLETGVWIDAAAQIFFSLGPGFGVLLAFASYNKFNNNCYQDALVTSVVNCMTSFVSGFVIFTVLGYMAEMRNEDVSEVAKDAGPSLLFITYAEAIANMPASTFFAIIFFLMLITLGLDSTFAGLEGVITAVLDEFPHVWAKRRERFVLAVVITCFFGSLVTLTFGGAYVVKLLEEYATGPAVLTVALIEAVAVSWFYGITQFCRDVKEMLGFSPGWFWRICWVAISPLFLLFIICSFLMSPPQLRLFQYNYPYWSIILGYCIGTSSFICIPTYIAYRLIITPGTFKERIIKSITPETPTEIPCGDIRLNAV
Chain of 5-hydroxytryptamine receptor 2A (Homo sapiens) (P28223 whole entry): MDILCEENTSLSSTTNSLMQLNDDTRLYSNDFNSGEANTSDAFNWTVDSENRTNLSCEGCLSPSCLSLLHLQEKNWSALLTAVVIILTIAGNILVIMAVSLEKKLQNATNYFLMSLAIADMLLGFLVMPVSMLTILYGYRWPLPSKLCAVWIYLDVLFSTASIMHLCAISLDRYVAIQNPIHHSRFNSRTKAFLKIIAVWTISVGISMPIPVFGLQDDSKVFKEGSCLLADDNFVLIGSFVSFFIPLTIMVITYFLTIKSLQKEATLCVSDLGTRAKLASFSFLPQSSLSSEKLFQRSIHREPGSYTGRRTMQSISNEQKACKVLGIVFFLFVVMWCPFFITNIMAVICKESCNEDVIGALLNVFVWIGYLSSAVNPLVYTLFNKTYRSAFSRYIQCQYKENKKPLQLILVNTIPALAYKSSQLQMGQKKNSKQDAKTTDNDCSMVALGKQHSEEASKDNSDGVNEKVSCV
Chain of Histamine H3 receptor (Homo sapiens) (Q9Y5N1 whole entry): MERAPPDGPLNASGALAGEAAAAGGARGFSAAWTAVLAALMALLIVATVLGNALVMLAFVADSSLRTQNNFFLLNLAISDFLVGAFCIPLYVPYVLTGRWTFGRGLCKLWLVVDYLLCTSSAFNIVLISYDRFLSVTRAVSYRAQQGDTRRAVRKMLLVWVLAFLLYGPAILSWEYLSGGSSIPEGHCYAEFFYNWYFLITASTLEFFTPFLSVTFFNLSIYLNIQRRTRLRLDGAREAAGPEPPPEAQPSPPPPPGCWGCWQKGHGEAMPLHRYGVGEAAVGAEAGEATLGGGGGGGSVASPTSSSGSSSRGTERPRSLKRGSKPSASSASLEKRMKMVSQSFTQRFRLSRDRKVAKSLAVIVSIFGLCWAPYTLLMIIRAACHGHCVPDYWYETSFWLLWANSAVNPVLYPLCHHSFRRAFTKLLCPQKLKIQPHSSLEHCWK
Chain of D(2) dopamine receptor (Homo sapiens) (P14416 whole entry): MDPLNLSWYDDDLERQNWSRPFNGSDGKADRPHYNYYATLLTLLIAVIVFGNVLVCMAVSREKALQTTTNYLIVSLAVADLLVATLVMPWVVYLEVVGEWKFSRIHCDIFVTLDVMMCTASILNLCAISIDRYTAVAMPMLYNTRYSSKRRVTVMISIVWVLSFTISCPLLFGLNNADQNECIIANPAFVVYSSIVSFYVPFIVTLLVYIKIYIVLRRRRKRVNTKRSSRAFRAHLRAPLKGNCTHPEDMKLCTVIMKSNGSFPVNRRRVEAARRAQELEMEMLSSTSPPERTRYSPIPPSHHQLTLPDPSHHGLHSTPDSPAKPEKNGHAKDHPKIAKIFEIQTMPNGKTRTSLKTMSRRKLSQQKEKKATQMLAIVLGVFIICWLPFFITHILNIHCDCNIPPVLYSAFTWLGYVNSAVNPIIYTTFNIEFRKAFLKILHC
Chain of CYP3A4 (P08684 whole entry, canonical isoform): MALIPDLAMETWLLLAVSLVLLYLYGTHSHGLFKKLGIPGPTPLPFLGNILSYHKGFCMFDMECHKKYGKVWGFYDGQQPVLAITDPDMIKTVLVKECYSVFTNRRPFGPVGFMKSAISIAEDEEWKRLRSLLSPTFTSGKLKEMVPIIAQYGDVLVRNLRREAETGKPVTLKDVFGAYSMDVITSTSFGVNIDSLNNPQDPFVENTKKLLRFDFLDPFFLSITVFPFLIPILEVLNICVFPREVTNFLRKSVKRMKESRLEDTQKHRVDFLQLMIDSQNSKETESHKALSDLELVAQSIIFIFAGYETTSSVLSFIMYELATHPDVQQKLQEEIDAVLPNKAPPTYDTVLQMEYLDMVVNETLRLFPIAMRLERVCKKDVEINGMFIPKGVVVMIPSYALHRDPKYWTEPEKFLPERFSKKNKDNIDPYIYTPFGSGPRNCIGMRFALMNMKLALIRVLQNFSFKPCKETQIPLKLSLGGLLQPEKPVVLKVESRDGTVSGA
Chain of CYP2C19 (P33261 whole entry): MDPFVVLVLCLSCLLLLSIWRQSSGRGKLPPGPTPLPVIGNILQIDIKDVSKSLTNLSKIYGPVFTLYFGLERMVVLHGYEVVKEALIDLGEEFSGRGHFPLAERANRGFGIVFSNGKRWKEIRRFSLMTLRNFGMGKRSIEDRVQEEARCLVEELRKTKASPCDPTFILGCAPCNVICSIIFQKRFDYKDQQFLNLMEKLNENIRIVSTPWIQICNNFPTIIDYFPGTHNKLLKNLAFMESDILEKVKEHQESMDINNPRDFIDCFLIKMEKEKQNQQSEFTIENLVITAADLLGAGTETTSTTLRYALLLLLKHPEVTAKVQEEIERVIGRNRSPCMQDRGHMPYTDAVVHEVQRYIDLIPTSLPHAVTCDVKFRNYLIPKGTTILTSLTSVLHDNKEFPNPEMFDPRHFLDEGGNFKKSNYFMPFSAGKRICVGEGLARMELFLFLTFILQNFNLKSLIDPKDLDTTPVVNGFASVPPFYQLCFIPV
Chain of CYP2D6 (P10635 whole entry): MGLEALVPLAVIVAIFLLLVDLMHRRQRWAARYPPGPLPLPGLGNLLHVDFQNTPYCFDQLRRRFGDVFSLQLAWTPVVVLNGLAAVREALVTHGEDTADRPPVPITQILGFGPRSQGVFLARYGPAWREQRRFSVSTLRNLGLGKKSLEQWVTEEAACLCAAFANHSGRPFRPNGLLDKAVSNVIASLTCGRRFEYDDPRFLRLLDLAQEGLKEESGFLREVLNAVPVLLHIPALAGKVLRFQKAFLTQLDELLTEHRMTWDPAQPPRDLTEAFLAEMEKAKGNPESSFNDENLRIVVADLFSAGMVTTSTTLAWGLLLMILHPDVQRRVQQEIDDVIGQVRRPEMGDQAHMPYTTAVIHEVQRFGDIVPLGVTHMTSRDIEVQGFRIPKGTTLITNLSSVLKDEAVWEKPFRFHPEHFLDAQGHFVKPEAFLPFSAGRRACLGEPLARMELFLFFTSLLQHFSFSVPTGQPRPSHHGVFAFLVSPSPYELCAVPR

pKi [1]: 7.24
SMILES: NC1CCc2[nH]c3ccc(S(=O)(=O)c4ccccc4)cc3c2C1 (configuration not stated)

inhibition [2]: 8.15%
inhibition [3]: 1.48%
Kp [4]: 7.6
inhibition [5]: 3.35%
inhibition at 3 µM [6]: 10%
inhibition [7]: 0%
inhibition [8]: 43.1%
inhibition [9]: 22.8%
pIC50 [10]: 6.34
Kb [10]: 4.7 nM
AUC [11]: 544 ng·h/mL
inhibition [12]: 51.3%
bioavailability [14]: 26%
inhibition [15]: 32.7%
inhibition at 3 µM [16]: 50%
Cmax [17]: 90 ng/mL
inhibition [18]: 6.23%
Vd [19]: 21.95 L/kg
inhibition [20]: 2.52%
inhibition at 3 µM [21]: 50%
inhibition [22]: 5.21%
Cmax [23]: 928 ng/mL
inhibition [24]: 46.7%
metabolised [25]: 74%
half-life [26]: 232 min
inhibition [27]: 5.26%
inhibition [28]: 11%
half-life [29]: 460 min
AUC [30]: 2120 ng·h/mL
inhibition [31]: 13.9%
clearance [32]: 73.8 mL/min/kg
Vd [33]: 24.3 L/kg
inhibition [34]: 28.3%
metabolised [35]: 49%
CL/F [36]: 331 mL/min/kg
SMILES: COc1ccc2c(c1)c1c(n2S(=O)(=O)c2ccccc2)CCC(N(C)C)C1 (racemic)
Activity [13]: Active
